Assay results: ChEMBL document CHEMBL3286129, “Optimization of peptidomimetic boronates bearing a P3 bicyclic scaffold as proteasome inhibitors” (Eur J Med Chem, 2014)
The source made the active and inactive calls. The rule behind the calls is not given here.

Assays:
[1] = Cytotoxicity against human colon cancer cells assessed as cell growth at 10 uM relative to control; format: functional; settings: Cancer cell lines, read-out: Activity
Summary of the method: (§1)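 Single-concentration screen against a panel of human cancer cell lines. Each value is the mean percent growth across the cell lines of that tumour subpanel.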

[2] = Cytotoxicity against human ovarian cancer cells assessed as cell growth at 10 uM relative to control; format: functional; settings: Cancer cell lines, read-out: Activity; summary of the method: as §1
[3] = Cytotoxicity against human NSCLC cells assessed as cell growth at 10 uM relative to control; format: functional; settings: read-out: Activity; summary of the method: as §1
[4] = Cytotoxicity against human prostate cancer cells assessed as cell growth at 10 uM relative to control; format: functional; settings: Cancer cell lines, read-out: Activity; summary of the method: as §1
[5] = Cytotoxicity against human melanoma cells assessed as cell growth at 10 uM relative to control; format: functional; settings: read-out: Activity; summary of the method: as §1
[6] = Cytotoxicity against human breast cancer cells assessed as cell growth at 10 uM relative to control; format: functional; settings: Cancer cell lines, read-out: Activity; summary of the method: as §1
[7] = Cytotoxicity against human leukemia cells assessed as cell growth at 10 uM relative to control; format: functional; settings: read-out: Activity; summary of the method: as §1
[8] = target: Proteasome Macropain subunit (Homo sapiens) (UniProt P49721); assay: Inhibition of trypsin-like activity of 20S proteasome in human erythrocytes using Boc-Leu-Arg-Arg-AMC as substrate by fluorescence assay; format: cell-based
Summary of the method: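 Human 20S proteasome 0.0025 mg/mL at 30 °C in 50 mM Tris pH 7.4, 50 mM NaCl, 0.5 mM EDTA, 0.03% SDS, 7.5% DMSO. Varied inhibitor concentrations; AMC release monitored continuously for 10 min, ex 380/em 460 nm. Ki derived from progress-curve IC50 fit.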

[9] = Cytotoxicity against human renal cancer cells assessed as cell growth at 10 uM relative to control; format: functional; settings: Cancer cell lines, read-out: Activity; summary of the method: as §1
[10] = Cytotoxicity against human CNSC cells assessed as cell growth at 10 uM relative to control; format: functional; settings: read-out: Activity; summary of the method: as §1
DU-145 = assay: Growth inhibition of human DU145 cells; format: functional
[11] = Growth inhibition of human OVCAR3 cells; format: functional; settings: OVCAR-3
SK-MEL-5 = assay: Growth inhibition of human SK-MEL-5 cells; format: functional
SNB-19 = assay: Growth inhibition of human SNB19 cells; format: functional
T47D = assay: Growth inhibition of human T47D cells; format: functional
NCI-H23 = assay: Growth inhibition of human NCI-H23 cells; format: functional
Malme-3M = assay: Growth inhibition of human MALME-3M cells; format: functional
NCI-H460 = assay: Growth inhibition of human NCI-H460 cells; format: functional
CCRF-CEM = assay: Growth inhibition of human CCRF-CEM cells; format: functional
A498 = assay: Growth inhibition of human A498 cells; format: functional
RPMI-8226 = assay: Growth inhibition of human RPMI8226 cells; format: functional
MDA-MB-468 = assay: Growth inhibition of human MDA-MB-468 cells; format: functional
[12] = Growth inhibition of human SF295 cells; format: functional; settings: SF-295
SR = assay: Growth inhibition of human SR cells; format: functional
TK-10 = assay: Growth inhibition of human TK10 cells; format: functional
[13] = Growth inhibition of human HCC2998 cells; format: functional; settings: HCC 2998
K562 = assay: Growth inhibition of human K562 cells; format: functional
SNB-75 = assay: Growth inhibition of human SNB75 cells; format: functional
ACHN = assay: Growth inhibition of human ACHN cells; format: functional
[14] = Growth inhibition of human SF539 cells; format: functional; settings: SF-539
[15] = Growth inhibition of human MOLT4 cells; format: functional; settings: MOLT-4
MDA-MB-435 = assay: Growth inhibition of human MDA-MB-435 cells; format: functional
[16] = Growth inhibition of human UO31 cells; format: functional; settings: UO-31
HL-60(TB) = assay: Growth inhibition of human HL-60(TB) cells; format: functional
[17] = Growth inhibition of human HCT15 cells; format: functional; settings: HCT-15
[18] = Growth inhibition of human BT549 cells; format: functional; settings: BT-549
[19] = Growth inhibition of human NCI-ADR-RES cells; format: functional
[20] = Growth inhibition of human UACC62 cells; format: functional; settings: UACC-62
[21] = Growth inhibition of human HOP92 cells; format: functional; settings: HOP-92
MDA-MB-231 = assay: Growth inhibition of human MDA-MB-231 cells; format: functional
Chymotrypsinogen A = Chymotrypsinogen A (Bos taurus, UniProt P00766); assay: Inhibition of bovine pancreatic alpha-chymotrypsin using Suc-Leu-Leu-Val-Tyr-AMC as substrate by fluorescence assay; settings: read-out: Ki
Summary of the method: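 Enzyme incubated at 20 °C in 50 mM Tris pH 8.0, 100 mM NaCl, 5 mM EDTA, 7.5% DMSO with varied inhibitor concentrations. Substrate hydrolysis followed for 10 min. Ki from progress curves; mean of three determinations.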

A549 = assay: Growth inhibition of human A549/ATCC cells; format: functional
SW-620 = assay: Growth inhibition of human SW620 cells; format: functional
[22] = Growth inhibition of human OVCAR8 cells; format: functional; settings: OVCAR-8
HOP-62 = assay: Growth inhibition of human HOP62 cells; format: functional
U-251 = assay: Growth inhibition of human U251 cells; format: functional
COLO 205 = assay: Growth inhibition of human COLO205 cells; format: functional
HT-29 = assay: Growth inhibition of human HT-29 cells; format: functional
[23] = Growth inhibition of human Hs 578T cells; format: functional
SF-268 = assay: Growth inhibition of human SF268 cells; format: functional
CAKI-1 = assay: Growth inhibition of human CAKI-1 cells; format: functional
MCF7 = assay: Growth inhibition of human MCF7 cells; format: functional
[24] = Growth inhibition of human UACC257 cells; format: functional; settings: UACC-257
[25] = Growth inhibition of human EKVX cells; format: functional
[26] = Growth inhibition of human OVCAR4 cells; format: functional; settings: OVCAR-4
KM12 = assay: Growth inhibition of human KM12 cells; format: functional
SK-MEL-2 = assay: Growth inhibition of human SK-MEL-2 cells; format: functional
M14 = assay: Growth inhibition of human M14 cells; format: functional
NCI-H522 = assay: Growth inhibition of human NCI-H522 cells; format: functional
SN12C = assay: Growth inhibition of human SN12C cells; format: functional
SK-OV-3 = assay: Growth inhibition of human SKOV3 cells; format: functional
PC-3 = assay: Growth inhibition of human PC3 cells; format: functional
IGROV-1 = assay: Growth inhibition of human IGROV1 cells; format: functional
[27] = Growth inhibition of human RXF393 cells; format: functional; settings: RXF 393
786-0 = assay: Growth inhibition of human 786-0 cells; format: functional
[28] = Growth inhibition of human OVCAR5 cells; format: functional; settings: OVCAR-5
SK-MEL-28 = assay: Growth inhibition of human SK-MEL-28 cells; format: functional
NCI-H226 = assay: Growth inhibition of human NCI-H226 cells; format: functional
[29] = Growth inhibition of human LOXIMVI cells; format: functional; settings: LOX IMVI
HCT-116 = assay: Growth inhibition of human HCT116 cells; format: functional
NCI-H322M = assay: Growth inhibition of human NCI-H322M cells; format: functional

Sequence of Proteasome Macropain subunit (Homo sapiens) (P49721 whole entry): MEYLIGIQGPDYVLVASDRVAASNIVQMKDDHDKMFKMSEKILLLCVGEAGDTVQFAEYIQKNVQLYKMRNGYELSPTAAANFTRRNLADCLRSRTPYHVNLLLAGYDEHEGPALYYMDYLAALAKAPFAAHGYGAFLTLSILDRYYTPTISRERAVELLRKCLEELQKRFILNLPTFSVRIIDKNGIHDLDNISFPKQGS

For `COc1cc2ccn(CCC(=O)NCCC(C)C)c(=O)c2cc1OC`, the growth at 10 µM [1] was 106%, the growth at 10 µM [2] was 103% and the growth at 10 µM [3] was 99.2%. For the same compound, the growth at 10 µM [4] was 103%, the growth at 10 µM [5] was 106% and the growth at 10 µM [6] was 103%. The growth at 10 µM [7] was 108%, the inhibition [8] was “inactive” and the growth at 10 µM [9] was 95.3%. It also gave a growth at 10 µM [10] of 98%.
`CC(C)CCNC(=O)CCn1ccc2ccc(Br)cc2c1=O` showed a growth at 10 µM [1] of 104%, a growth at 10 µM [2] of 104% and a growth at 10 µM [3] of 97.7%. The growth at 10 µM [4] was 103%, the growth at 10 µM [5] was 94% and the growth at 10 µM [6] was 94.5%. For the same compound, the growth at 10 µM [7] was 83.4%, the inhibition [8] was “inactive” and the growth at 10 µM [9] was 86.1%. For the same compound, the growth at 10 µM [10] was 97.2%.
With `CC(C)C[C@H](NC(=O)[C@H](Cc1ccccc1)NC(=O)c1cnccn1)B(O)O` [BORTEZOMIB] the GI50 (DU-145) was 1.7 nM, the GI50 [11] was 0.54 nM and the GI50 (SK-MEL-5) was 0.68 nM. The GI50 (SNB-19) was 2.04 nM, the GI50 (T47D) was 0.6 nM and the GI50 (NCI-H23) was 1 nM. It also gave a GI50 (Malme-3M) of 0.45 nM, a GI50 (NCI-H460) of 4.47 nM and a GI50 (CCRF-CEM) of 0.35 nM. For the same compound, the GI50 (A498) was 0.48 nM, the GI50 (RPMI-8226) was 0.23 nM and the GI50 (MDA-MB-468) was 1.48 nM. The GI50 [12] was 1.7 nM, the GI50 (SR) was 0.85 nM and the GI50 (TK-10) was 1 nM. It also gave a GI50 [13] of 0.6 nM, a GI50 (K562) of 1.17 nM and a GI50 (SNB-75) of 2.04 nM. For the same compound, the GI50 (ACHN) was 0.79 nM, the GI50 [14] was 0.59 nM and the GI50 [15] was 0.51 nM. The GI50 (MDA-MB-435) was 0.44 nM, the GI50 [16] was 1.05 nM and the GI50 (HL-60(TB)) was 1.9 nM. For the same compound, the GI50 [17] was 1.51 nM, the GI50 [18] was 0.55 nM and the GI50 [19] was 12.3 nM. The GI50 [20] was 0.91 nM, the GI50 [21] was 1 nM and the GI50 (MDA-MB-231) was 1.26 nM. The Ki (Chymotrypsinogen A) was 2400 nM, the GI50 (A549) was 3.09 nM and the GI50 (SW-620) was 0.55 nM. The GI50 [22] was 2.63 nM, the GI50 (HOP-62) was 4.47 nM and the GI50 (U-251) was 1.55 nM. It also gave a GI50 (COLO 205) of 1.23 nM, a GI50 (HT-29) of 0.95 nM and a GI50 [23] of 1.02 nM. It also gave a GI50 (SF-268) of 1.17 nM, a GI50 (CAKI-1) of 0.66 nM and a GI50 (MCF7) of 0.55 nM. The GI50 [24] was 0.59 nM, the GI50 [25] was 3.02 nM and the GI50 [26] was 1.95 nM. The GI50 (KM12) was 1.7 nM, the GI50 (SK-MEL-2) was 1.07 nM and the GI50 (M14) was 0.93 nM. For the same compound, the GI50 (NCI-H522) was 1.44 nM, the GI50 (SN12C) was 1.1 nM and the GI50 (SK-OV-3) was 13.8 nM. It also gave a GI50 (PC-3) of 2.63 nM, a GI50 (IGROV-1) of 2.24 nM and a GI50 [27] of 0.71 nM. The GI50 (786-0) was 1.44 nM, the GI50 [28] was 1.55 nM and the GI50 (SK-MEL-28) was 0.46 nM. It also gave a GI50 (NCI-H226) of 0.46 nM, a GI50 [29] of 0.78 nM and a GI50 (HCT-116) of 0.6 nM. The GI50 (NCI-H322M) was 17.8 nM.
